Diaphorase inh: diaphorase inhibitors and chemical oxidizers, primary screen, counter-screen for diaphorase-coupled primary assays, biochemical, uHTS, resorufin fluorescence; diaphorase resazurin-to-resorufin fluorescence, NADH, 16 min; bacterial (C. kluyveri) enzyme, not human; actives 0.69% (n = 190,000); inhibition, % at 20 µM; AID 1217, 2008;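 active = primary screen inhibition at 20 µM above a set limit, cut at about 50% in these data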;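 also: plate controls were DMSO with full reaction for no effect and wells lacking NADH for full effect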
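System: Diaphorase enzyme from Clostridium kluyveri | Amount: Enzyme working solution with 0.14 U/mL diaphorase | Benchmarks: No-NADH positive control and DMSO neutral control | Signal: Fluorescence of resorufin formed from resazurin, Ex 544/Em 590 nm | Schedule: 16-min room-temperature incubation before reading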
Lmaj promast: Leishmania major promastigote growth inhibition, primary screen; Leishmania major promastigotes, resazurin fluorescence viability; inhibition, % at 10 µM; actives 9% (n = 200,000);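 also: promastigotes grown with compound for 44 hours at 28 °C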
PfG6PD inh: PfG6PD enzyme inhibitors, primary screen, biochemical, fluorescence intensity, uHTS; glucose-6-phosphate dehydrogenase-6-phosphogluconolactonase (Plasmodium falciparum 3D7); PfGluPho enzyme, NADPH resazurin-diaphorase fluorescence; inhibition, % at 20 µM; actives 0.78% (n = 350,000); AID 504690, 2011;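 active = inhibition reaching at least a set limit at 20 µM in the primary screen, cut at about 59% in these data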;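 also: 0% = DMSO wells with substrate and 100% = DMSO wells lacking glucose-6-phosphate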
G6PDH CS: L. mesenteroides G6PDH inhibitors, counter-screen for G6PDH-coupled screening assays, biochemical, Leuconostoc mesenteroides enzyme; glucose-6-phosphate dehydrogenase [Leuconostoc mesenteroides]; Purified L. mesenteroides G6PDH, diaphorase/resazurin coupled fluorescence, 45 min; inhibition, % at 5 µM; actives 0.12% (n = 200,000)
Diaphorase act: compounds boosting diaphorase resazurin reduction – biochemical, uHTS, resorufin fluorescence, counter-screen for diaphorase-coupled primary assays, primary screen. actives 0.005% (n = 190,000). activation factor at 20 µM. Diaphorase/resazurin coupled assay, 16 min; hits give high values; 1 = vehicle wells, 0 = NADH-free wells;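 active = diaphorase activity raised at least twofold by the compound at 20 µM; inactive = activation factor below 2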
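Assay system: bacterial diaphorase enzyme (C. kluyveri) / Input: enzyme 0.07 U/mL final / Medium: 50 mM HEPES pH 7.4 with 4.542 mM MgCl2, 0.005% Tween 20 / Doses: single compound dose of 20 µM, 1% DMSO final / Incubation: 16 min enzyme reaction, ambient temperature / Signal: fluorescence, excitation 544 nm and emission 590 nm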
DTT redox prof: compounds producing H2O2 with reducing agent – biochemical, NIH compound library profiling, artefact control for MLSCN library redox annotation, primary screen | DTT-dependent redox cycling H2O2, phenol red/HRP absorbance; 100% = 100 µM peroxide control, 0% = buffer | activation, % at 10 µM | actives 0.03% (n = 200,000) | AID 878, 2007;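 active = activation of at least 50% relative to the plate's high and low controls in the primary single-dose screen; inactive = activation below 50%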;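 also: compound incubated with DTT at 0.8 mM final as the reducing agent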
Numbers without * were called inactive; . = no result given. Only a selection was taken, and hits are over-represented in it overall. Rule as the data show it, unless noted: active = inhibition above about 50%; inactive = the rest.

SMILES | Diaphorase inh | Lmaj promast | PfG6PD inh | G6PDH CS | Diaphorase act | DTT redox prof
O=S(=O)(c1cccs1)N1CCN(c2ccccc2Cl)CC1 | . | . | -10.4 | . | . | .
Cc1ccc(S(=O)(=O)N2c3ccccc3-c3c(ssc3=S)C2(C)C)cc1 | 21.3 | 99.4* | -10.4 | 6.2 | 0.8 | 1.6
COC(=O)[C@@]1(Cc2ccc(OC)cc2)[C@@H]2C(=CC(=O)[C@H]2CC(=O)C(=O)N2CCCC2)CN1C(=O)c1ccccc1 | 16.6 | 100.3* | -12.9 | 10.7 | 0.8 | 0.6
Cc1cccc(C(=O)NC(=S)Nc2c(C)n(C)n(-c3ccccc3)c2=O)c1 | . | . | -11.8 | . | . | .
COc1ccc(N(C)S(=O)(=O)c2ccc(Cl)c(C(=O)NNC(=O)c3ccccc3O)c2)cc1 | . | . | -30.8 | . | . | .
COc1ccc(CCNC(=O)NCCc2c[nH]c3ccccc23)cc1OC | . | . | -6.9 | . | . | .
Brc1c(NC2=NCCN2)ccc2nccnc12 | 59.0* | 0.7 | . | 25.9 | 0.4 | -0.2
CCS(=O)(=O)N1CCN(Cc2ccccc2OC)CC1 | 4.8 | 60.1* | -14.8 | 21.8 | 1 | 0.5
O=C(CCNS(=O)(=O)c1ccc(Br)s1)Nc1ccc(Cl)cc1 | 12.7 | 81.2* | 8.1 | -6.6 | 0.9 | 0.2
COc1cc(CNCCN2CCOCC2)ccc1OCc1ccccc1Cl | 3.6 | 92.0* | -7.6 | -1.7 | 1 | -5.1
CCN(CC)CCCNC(=O)c1ccc2c(SCC(=O)O)c3c(nc2c1)CCC3 | 6.0 | -6.7 | . | 0.1 | 0.9 | 0.5
C=C(C)C1CC=C(CN2CCC(C(=O)OCC)CC2)CC1 (stereo not drawn) | 13.9 | 94.7* | -10.4 | 5.8 | 0.9 | -0.1
O=c1c(Cl)c(NCc2ccc(F)cc2)cnn1C12CC3CC(CC(C3)C1)C2 | 8.3 | 72.5* | -7.5 | 21.8 | 0.9 | -0.1
CN(C)CC#CCC(O)(c1ccccc1)c1ccccc1 | . | . | -2.5 | . | . | .
COc1ccc(Cl)cc1-n1c(C)ccc1C | 2.3 | -6.8 | 6.6 | 2.6 | 1 | 0.1
CCN(CC)c1ccc(/C=N/NC(=O)c2ccoc2C)c(O)c1 | . | . | -21.8 | . | . | .
Cc1ccc(CSCc2nc3ccccc3[nH]2)cc1 | 15.8 | 25.6 | -6.2 | -4.7 | 0.8 | -0.5
COC(=O)NC(NC(=S)Nc1ccc([N+](=O)[O-])cc1)C(Cl)(Cl)Cl (stereo not drawn) | 21.3 | 99.1* | -3.8 | 0.7 | 0.8 | 0.8
COC(=O)c1ccc(CN2CCC(CO)(Cc3ccccc3Cl)CC2)cc1 | . | 97.5* | -5.3 | 13.5 | . | -0.4
CCCCn1c2c(c(=N)c3c1CCC3)CCC2 | 2.6 | 99.9* | -7.8 | 4.8 | 1 | 0.9
Cc1ccc(NC(=O)c2ccc(NCCCN3CCOCC3)c([N+](=O)[O-])c2)cc1Cl | 7.5 | 99.3* | 17.3 | 0.1 | 0.9 | 0.8
COc1ccc(C2C(C#N)=C(N)N(c3sc4c(c3C#N)CCCC4)C3=C2C(=O)CC(C)(C)C3)cc1 (stereo not drawn) | 9.7 | 82.5* | 12.9 | 10.5 | 0.9 | 0.1
C/C(CC1CC(C)(C)OC1=O)=N\NC(N)=S (stereo not drawn) | . | . | -2.6 | . | . | .
COc1cccc(C2CC(C(F)(F)F)n3nc(C(=O)Nc4c(C)n(C)n(-c5ccccc5)c4=O)cc3N2)c1 (stereo not drawn) | 10.7 | -10.4 | 5.1 | 2.0 | 0.9 | -0.2
CC(=O)c1cccc(N(C(=O)Cn2nnc3ccccc32)C(C(=O)NCC2CCCO2)c2ccc(N3CCOCC3)cc2)c1 (stereo not drawn) | -2.4 | 0.1 | -2.8 | 11.4 | 1 | -0.3
SMILES | Diaphorase inh | Lmaj promast | PfG6PD inh | G6PDH CS | Diaphorase act | DTT redox prof
CCCCn1cnc2sc3c(c2c1=N)CCCC3 | 7.4 | 0.7 | -11.6 | -4.6 | 0.9 | -1.3
COCCCN(C(=S)Nc1c(C)cc(C)cc1C)C(C)c1ccccn1 (stereo not drawn) | 11.0 | 52.4* | 26.8 | -0.8 | 0.9 | -0.8
O=C(O)CCC(=O)N1CCN(c2ncccc2C(F)(F)F)CC1 | . | . | 4.1 | . | . | .
O=C(CNC(=O)c1cccc(OC(F)F)c1)OCc1cc(=O)n2cc(Br)ccc2n1 | 17.5 | -3.9 | -17.4 | 10.2 | 0.8 | 0.4
COc1ccc(/C=C/C(=O)NC2=NCCS2)cc1OC | 0.5 | 5.5 | -19.7 | 3.9 | 1 | -1.4
CCCC(=O)N1CCN(c2ccc(NC(=O)c3cccs3)cc2Cl)CC1 | . | 3.2 | 5.7 | 12.5 | . | 1.7
O=C1/C(=C/c2ccccn2)COc2ccccc21 | -12.8 | 100.4* | -10.2 | -2.6 | 1.1 | -0.2
O=C1CC(Sc2nnnn2-c2ccccc2)C(=O)N1c1cccc(Cl)c1 (stereo not drawn) | 16.2 | 71.3* | 32.3 | 1.2 | 0.8 | 0.8
COc1ccccc1/C=C/C(=O)OCC(=O)c1c[nH]c2ccccc12 | . | . | 13.4 | . | . | .
Cc1cc(C)c(NC(=O)CO/N=C2\CCCc3nonc32)c(C)c1 | 14.9 | -3.5 | -26.2 | 5.2 | 0.9 | 0.0
COc1ccc(-n2cc(CNCc3cnc4ccccn34)c(-c3cccc(F)c3)n2)cc1 | -13.2 | 42.1 | 17.3 | 20.7 | 1.1 | -0.8
Cc1oc2c(CN(C)C)c(O)ccc2c(=O)c1-c1ccc2ccccc2n1 | 13.3 | 76.3* | 6.7 | 1.0 | 0.9 | -0.7
CCOC(=O)N1CCN(CC(O)COc2ccccc2C(C)CC)CC1 (stereo not drawn) | 10.5 | 91.3* | 11.9 | 7.2 | 0.9 | 0.8
COc1c(Cl)cc(Cl)cc1C(=O)Nc1ccc(NC(C)=O)cc1 | 5.9 | 59.5* | -8.1 | 12.4 | 0.9 | -0.1
C[C@H]1CCCCO[C@H](CN(C)CC2CCCCC2)[C@@H](C)CN([C@@H](C)CO)C(=O)c2cc(NS(=O)(=O)c3ccccc3)ccc2O1 | . | . | 27.1 | . | . | .
C=CCOC(=O)C1=C(C)NC(C)=C(C(=O)OCC=C)C1/C=C/c1ccccc1 | 29.1 | 100.1* | 28.3 | -1.6 | 0.7 | -4.3
Cc1ccc(-c2csc3ncnc(-n4nnc5ccccc54)c23)cc1C | 17.2 | 75.7* | -6.9 | 7.5 | 0.8 | .
CC1=CC(C)(C)N2C(=O)C3(C(C#N)=C(N)Oc4cc(O)ccc43)c3cccc1c32 (stereo not drawn) | 22.6 | 56.1* | -19.5 | 6.6 | 0.8 | 4.4
S=C(Nc1ccccc1Cl)NC1CCN(Cc2ccccc2)CC1 | 6.9 | 94.6* | -3.7 | -2.7 | 0.9 | -0.2
O=C(NC1CC1)C1CCN(C2CCN(C(=O)/C=C/c3cccc(F)c3F)CC2)CC1 | 12.4 | 81.7* | 14.2 | 9.1 | 0.9 | -0.1
COC(=O)C1Cc2ccccc2CN1C(=O)CCl (stereo not drawn) | 14.0 | 17.5 | -10.6 | 3.2 | 0.9 | -1.6
COc1ccc(S(=O)(=O)NCC2CCCN(C(=O)CSC)C2)cc1 (stereo not drawn) | . | . | -8.9 | . | . | .

From PubChem BioAssay
